# T cruzi growth-1: T. cruzi intracellular proliferation inhibitors, primary screen, cell-based, beta-gal Tulahuen parasites, NIH3T3 host, luminescence; T. cruzi beta-gal in NIH3T3, GalScreen luminescence, 90 h; inhibition, % at 8.34 µM; 5.9% of 77,000 active;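 active means mean inhibition above about 93%, with at least 55% of replicates each passing it, limit read from the data, passing the limit was not always enough; inconclusive means only one of those two conditions holds; inactive means neither condition holds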
# KDM4C inh: inhibitors of GASC-1 (KDM4C) histone demethylase, primary screen, biochemical, single concentration HTS; 0.15% of 96,000 active; AID 720574, 2013; GST-KDM4C 2-372, H3K9me3 peptide, LANCE TR-FRET; Lysine-specific demethylase 4C (Homo sapiens), Q9H3R0; inhibition, % at 12.5 µM;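 active means mean replicate inhibition above about 25%, with at least 55% of replicates also reaching it, limit read from the data, passing the limit was not always enough; inconclusive means only one of those two conditions met; inactive means neither condition met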
#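 System – N-terminal GST-fused human GASC-1 (KDM4C) fragment, residues 2-372 · Input – enzyme final amount 10 nM · Technique – LANCE TR-FRET, Eu antibody, ULight-streptavidin, EDTA, ex 340 nm, em 618/671 nm · Medium – HEPES buffer, pH 7.5, plus ascorbate · Incubation – enzyme reaction 30 min, then detection 60 min, both room temperature · Reagent – H3K9me3 peptide with Fe(II)/2OG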
# IDH1 R132H inh: inhibitors of IDH1 R132H reductase, primary screen, biochemical, plate reader, single point. inhibition, % at 10 µM. 0.18% of 70,000 active. diaphorase/resazurin fluorescence, 60 min. Isocitrate dehydrogenase [NADP] cytoplasmic (Homo sapiens), O75874; in the data active means inhibition above about 34%; inconclusive means no clear call, values can overlap the other calls; inactive means below about 11%
# Target sequence (O75874 whole entry R132H): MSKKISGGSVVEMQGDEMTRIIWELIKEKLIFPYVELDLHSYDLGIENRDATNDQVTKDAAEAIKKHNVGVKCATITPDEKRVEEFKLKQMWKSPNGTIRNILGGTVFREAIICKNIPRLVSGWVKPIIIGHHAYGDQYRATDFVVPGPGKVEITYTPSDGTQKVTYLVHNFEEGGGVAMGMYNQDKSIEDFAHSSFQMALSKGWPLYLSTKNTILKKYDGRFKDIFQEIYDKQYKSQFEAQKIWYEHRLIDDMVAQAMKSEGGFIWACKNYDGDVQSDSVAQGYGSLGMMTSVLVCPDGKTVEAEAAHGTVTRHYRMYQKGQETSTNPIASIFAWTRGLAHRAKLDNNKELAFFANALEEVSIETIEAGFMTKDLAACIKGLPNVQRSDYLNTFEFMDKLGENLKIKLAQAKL
# Pf Dd2 inh: P. falciparum Dd2 growth inhibitors, primary screen, SYBR Green fluorescence, single dose replicates | 72 h; active compounds read low | activity change, % at 10 µM | 2.3% of 94,000 active | AID 1159554, 2015; in the data active means activity change below about -80%; inconclusive means no clear call, values can overlap the other calls
# T cruzi growth-2: T. cruzi intracellular proliferation inhibitors, confirmation, cell-based, NIH3T3 host, beta-gal parasite, luminescence, cherry-pick; shares compounds with T cruzi growth-1; T. cruzi beta-gal in NIH3T3, GalScreen luminescence, 90 h; inhibition, % at 8.35 µM; 72% of 5,600 active;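 active means mean replicate inhibition above about 95% and at least 55% of replicates individually reaching it, limit read from the data; inconclusive means only one of the two criteria is met; inactive means neither criterion is met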
# T cruzi growth-3: inhibitors of intracellular T. cruzi replication, confirmation, NIH3T3 host cells, beta-gal parasites, cherry-pick, set 2; T. cruzi beta-gal in NIH3T3, GalScreen luminescence, 90 h; shares compounds with T cruzi growth-1; AID 651740, 2012; inhibition, % at 2.09 µM; 21% of 5,600 active;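 active means mean inhibition above about 95%, with at least 55% of replicates also reaching it, limit read from the data; inconclusive means meets just one of the two conditions; inactive means meets neither condition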
# 3T3 cytotox: cytotoxicity in mouse NIH/3T3 fibroblasts, confirmation, cytotoxicity control for T. cruzi proliferation inhibitor project, cell-based, cherry-pick, single point; 14% of 5,600 active; shares compounds with T cruzi growth-1; NIH/3T3 viability, CellTiter-Glo ATP luminescence, 90 h; cytotoxicity (signal decrease), % at 8.35 µM; AID 651742, 2012;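 active means mean signal decrease across replicates above about 35% based on untreated-well scatter, with enough replicates individually passing, limit read from the data; inconclusive means no rule stated though some were filed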
# 3T3 cytotox 2: NIH/3T3 fibroblast cytotoxicity, confirmation, cytotoxicity control, cell-based, cherry-pick, single point, set 2. shares compounds with T cruzi growth-1. NIH/3T3 viability, CellTiter-Glo ATP luminescence, 90 h. inhibition, % at 24.9 µM. 56% of 5,600 active. AID 651744, 2012;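 active means mean loss of cell viability signal at or above a set limit, and enough replicates individually reaching it; inconclusive means meets only the mean limit or only the replicate share; inactive means meets neither condition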
# Numbers stand for hits; n = inactive; u = inconclusive; x = no result shown; + = active, no number. Compounds with a hit are over-represented: about 5.9% of the library has one in this group of screens.
SMILES,T cruzi growth-1,KDM4C inh,IDH1 R132H inh,Pf Dd2 inh,T cruzi growth-2,T cruzi growth-3,3T3 cytotox,3T3 cytotox 2
O=C(Nc1ccc(F)cc1)N1C[C@H]2[C@@H](c3ccccc31)[C@H](CO)N2C(=O)c1ccccc1,102,n,x,n,98,n,n,n
C[C@@H]1CCCCO[C@H](CN(C)S(=O)(=O)c2cccs2)[C@@H](C)CN([C@@H](C)CO)C(=O)c2cc(NS(=O)(=O)c3ccc(Cl)cc3)ccc2O1,92.8,n,x,n,98.2,99.4,n,n
N#Cc1ccc(-c2ccc3c(c2)[C@@H]2[C@@H](CCN2Cc2ccc4c(c2)OCO4)[C@@H](CO)N3)cc1,101,n,x,n,105,102,n,106
O=C(NCCN1CCCC1)[C@H]1[C@H](CO)[C@H]2Cn3c(cccc3=O)[C@@H]1N2C(=O)c1ccccc1,95.9,n,x,x,n,n,n,n
CC(C)C#Cc1ccc2c(c1)O[C@H](CN(C)C(=O)C1CCCCC1)[C@@H](C)CN([C@@H](C)CO)S2(=O)=O,u,n,x,n,95,n,n,106
COc1ccc(S(=O)(=O)N(C)CC(=O)Nc2cc(C(F)(F)F)ccc2Cl)cc1,x,x,n,x,x,x,x,x
Cc1ccccc1S(=O)(=O)N1CCCCN2[C@H](C1)[C@@H](c1ccc(-c3cccc(F)c3)cc1)[C@@H]2CO,u,n,x,n,110.7,n,n,73.2
Cc1c(Cl)cccc1NC(=O)CSc1nnc(-c2cccs2)n1C,x,x,n,x,x,x,x,x
C[C@@H]1CN([C@@H](C)CO)C(=O)CCCn2cc(nn2)CO[C@H]1CN(C)Cc1ccc(Cl)c(Cl)c1,135.1,n,n,n,n,n,n,n
C[C@@H]1CN([C@@H](C)CO)S(=O)(=O)c2ccc(-c3ccccc3)cc2O[C@H]1CN(C)CC1CCCC1,96,n,n,n,97,106,58,104
COc1ccccc1C#Cc1ccc([C@H]2[C@@H](CO)N3CCCCN(S(C)(=O)=O)C[C@H]23)cc1,n,n,x,n,x,x,x,x
C[C@H](CO)N1C[C@H](C)[C@@H](CN(C)S(=O)(=O)c2cccs2)OCCCC[C@H](C)Oc2ccc(NS(=O)(=O)c3ccc(Cl)cc3)cc2C1=O,n,n,n,n,x,x,x,x
O=C(CC1NC2CCCCC2NC1=O)Nc1ccc(Cl)cc1 (stereo not given),x,x,n,x,x,x,x,x
C/C=C/c1ccc2c(c1)O[C@H](CN(C)Cc1ccc(F)cc1)[C@H](C)CN([C@@H](C)CO)S2(=O)=O,n,n,n,n,x,x,x,x
COc1ccc(NC(=O)Nc2ccc3c(c2)C(=O)N([C@H](C)CO)C[C@H](C)[C@H](CN(C)S(=O)(=O)c2ccc(F)cc2)OCCCC[C@H](C)O3)cc1,u,n,x,n,103,n,n,n
Cc1nn(C)c(C)c1CN1CCN(C(=S)Nc2ccc(S(N)(=O)=O)cc2)CC1,x,x,n,x,x,x,x,x
CO[C@H]1CN(C)C(=O)c2ccc(NC(=O)c3nc4ccccc4s3)cc2OC[C@@H](C)N(Cc2cccnc2)C[C@H]1C,u,n,x,n,105,n,n,59
COc1ccccc1OC(C)C(=O)Nc1c(C)n(C)n(-c2ccccc2)c1=O (stereo not given),x,x,n,x,x,x,x,x
C[C@@H]1CN([C@H](C)CO)C(=O)c2cc(NC(=O)C3CCCCC3)ccc2O[C@H]1CN(C)Cc1ccc(-c2ccccc2)cc1,u,n,n,n,108,n,n,39
C[C@H]1CN([C@@H](C)CO)S(=O)(=O)c2ccc(/C=C/c3ccccc3)cc2O[C@H]1CN(C)C(=O)Nc1cc(F)ccc1F,x,n,n,n,x,x,x,x
COc1cccc(C(=O)Nc2ccc3c(c2)OC[C@@H](C)N(CCc2ccccc2)C[C@H](C)[C@@H](OC)CN(C)C3=O)c1,110,n,n,n,110,n,n,n
C[C@@H]1CN([C@H](C)CO)C(=O)c2cc(NC(=O)Nc3ccc(C(F)(F)F)cc3)ccc2O[C@H]1CN(C)S(=O)(=O)c1cccs1,n,n,x,n,x,x,x,x
Cc1ccc(-c2ccc3c(c2)O[C@@H](CN(C)Cc2ccncc2)[C@H](C)CN([C@@H](C)CO)S3(=O)=O)cc1,122.6,n,n,-88.8,98.1,n,64.5,100.2
CC(C)C#Cc1ccc2c(c1)O[C@H](CN(C)Cc1cccnc1)[C@@H](C)CN([C@@H](C)CO)S2(=O)=O,93,n,x,n,108,102,42,106
Cc1ccccc1OCCn1c(C(O)c2ccccc2)nc2ccccc21 (stereo not given),x,x,n,x,x,x,x,x
SMILES,T cruzi growth-1,KDM4C inh,IDH1 R132H inh,Pf Dd2 inh,T cruzi growth-2,T cruzi growth-3,3T3 cytotox,3T3 cytotox 2
CO[C@@H]1CN(C)C(=O)c2ccc(NS(=O)(=O)c3cccc(F)c3)cc2OC[C@H](C)N(Cc2cc(F)ccc2F)C[C@@H]1C,x,n,n,n,x,x,x,x
C[C@H](CO)N1C[C@H](C)[C@H](CN(C)C(=O)Nc2ccccc2F)Oc2ncc(/C=C/c3ccccc3)cc2C1=O,n,n,n,n,x,x,x,x
O=C(Nc1ccc(Cl)cc1)N[C@H]1CC[C@@H](CCn2cc(-c3ccccc3F)nn2)O[C@H]1CO,153.5,n,n,n,n,n,n,40.6
CC(=O)O[C@@H]1CC[C@@]2(C)C(CC[C@@H](C)[C@]23Cc2c(O)cc4c(c2O3)CNC4=O)C1(C)C (stereo not given in full),x,x,n,x,x,x,x,x
Cc1ccc(S(=O)(=O)N2C[C@H](O)COC[C@@H]3O[C@H](CC(=O)NCc4ccc(Cl)c(Cl)c4)CC[C@H]32)cc1,n,n,x,n,x,x,x,x
COc1ccc(NC(=O)Nc2ccc3c(c2)C(=O)N([C@@H](C)CO)C[C@@H](C)[C@@H](CN(C)S(=O)(=O)c2ccc(C)cc2)OCCCC[C@@H](C)O3)cc1,97,n,n,n,104,n,n,n
C[C@@H]1CCCCO[C@H](CN(C)S(=O)(=O)c2ccc(F)cc2)[C@H](C)CN([C@@H](C)CO)C(=O)c2cc(NC(=O)Nc3ccc4c(c3)OCO4)ccc2O1,100,n,x,-81,102,n,n,n
O=C(C[C@H]1C[C@@H]2c3cc(NC(=O)c4ccc5c(c4)OCO5)ccc3O[C@@H]2[C@H](CO)O1)NCc1ccc(Oc2ccccc2)cc1,177,n,n,n,99,n,n,45
C[C@H](CO)N1C[C@H](C)[C@H](CN(C)Cc2ccccc2)Oc2ccc(NC(=O)CCCCCC(=O)Nc3ccccc3N)cc2CC1=O,n,n,n,n,x,x,x,x
COCC#Cc1ccc([C@H]2[C@@H](CO)N3CCCCN(S(=O)(=O)c4ccccc4C)C[C@H]23)cc1,98,n,x,n,98,n,n,107
CN1CCN(C(=S)SCC(=O)Nc2nc(=O)c3ccccc3s2)CC1,x,x,n,x,x,x,x,x
COc1cccc(S(=O)(=O)N(C)C[C@@H]2OCc3cn(nn3)CCCC(=O)N([C@@H](C)CO)C[C@H]2C)c1,u,n,n,n,n,n,n,n
